Some results are limits rather than exact numbers.

Assay [1] addresses Human immunodeficiency virus type 1 reverse transcriptase (Human immunodeficiency virus 1) (UniProt Q72547). Description: In vitro inhibitory activity against HIV-1 reverse transcriptase at 100 uM. The essentials:
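Recombinant HIV-1 RT (p51/p66 heterodimer, 90–95% pure, 0.0274 μM) with poly(rA) 10 μg/mL and (dT)10 primer 5 μg/mL; 8 μM α-35S-dTTP, 50 mM Tris-HCl pH 8.3, 10 mM MgCl2, 60 mM NaCl, 20 mM DTT, 0.05% NP-40. 37 °C, 15 min; TCA-precipitated label counted on filters. Percent inhibition at 100 μM, mean of at least two determinations.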

Assay [2] concerns Human immunodeficiency virus 1. Description: Effective antiviral dose required to block the spread of HIV-1D34 infection in human peripheral blood mononuclear cells. As to conditions: read-out: ED50 (the source's name). In kind it is functional. The essentials: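 PBMC (1 × 10^6 cells) infected with HIV-1 D34 inoculum containing 1 ng p24, cultured at 37 °C in 5% CO2. Replication read as supernatant p24 at day 4. ED50 = 50% effective antiviral dose, estimated in some cases.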

A short description of assay [3]: Tested for the drug concentration required to decrease […] infected human peripheral blood mononuclear cell viability compared to uninfected controls. The assay is classed as functional. The method, boiled down: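 Uninfected and HIV-1 D34-infected PBMC at 37 °C, 5% CO2. Viability taken from mitogen-stimulated cell proliferation. CC50 is the concentration lowering viability relative to uninfected controls; mostly estimated.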

Broadly, the inhibition is the share of the control response that was lost under treatment. Regarding `CCNc1cccnc1N1CCN(C(=O)c2cccc3[nH]ccc23)CC1`, the inhibition in assay [1] was found to be 28%. Still for that read-out and setting: next, `CCC(=O)c1cccnc1N1CCN(C(=O)c2cc3ccccc3[nH]2)CC1`: 40%; `CCCNc1cccnc1N1CCN(Cc2cc(C)c(OC)c(C)c2)CC1`: 60%. A word on the CC50: it is the concentration that lowers cell viability or growth by half. Low readings indicate harm at low concentration, high ones better tolerance by the cells. Consider `CCNc1cccnc1N1CCN(C(=O)c2cc3c(C)c(OC)c(C)c(C)c3[nH]2)CC1`, for which the EC50 in assay [2] is over 10 µM. Besides, in assay [3], the CC50 is over 10 µM. The molecule also gave an inhibition in assay [1] of 63%.

On to `CCOc1ccccc1N1CCN(C(=O)c2cc(C)c(OC)c(C)c2)CC1`, for which the EC50 in assay [2] was over 1 µM. Besides, the CC50 in assay [3] is under 10 µM. This molecule showed an inhibition in assay [1] of 0%. For `CC(C)Nc1cc(C(F)(F)F)ccc1N1CCN(C(=O)c2cc3ccccc3[nH]2)CC1`, the EC50 in assay [2] is about 1 µM. This molecule also came in with a CC50 in assay [3] of over 10 µM. Further, the inhibition in assay [1] was 22%. For `O=C(c1cc2ccccc2[nH]1)N1CCN(c2ncccc2NCC2CC2)CC1`, in that order: 0.01 µM, over 100 µM and 71%. For the molecule `COc1c(C)cc(CN2CCN(c3ncccn3)CC2)cc1C`, the inhibition in assay [1] came out at 0%.

In the case of `CCNc1cccnc1N1CCN(C(=O)c2cnc3ccccc3c2)CC1`, the inhibition in assay [1] is 14%. Take `CCNc1cccnc1N1CCN(C(=O)c2nc3ccccc3[nH]2)CC1`: in assay [2], the EC50 was determined as 10 µM. The CC50 in assay [3] was over 10 µM. The inhibition in assay [1] amounted to 69%. `CCNc1cccnc1N1CCN(C(=O)c2cnccn2)CC1` returned an inhibition in assay [1] of 0%. Take `CCN(CC)c1cccnc1N1CCN(C(=O)c2cc3ccccc3[nH]2)CC1`: the EC50 in assay [2] turned out to be 1 µM. The CC50 in assay [3] is over 10 µM. In assay [1], this molecule displayed an inhibition of 69%. On to `CCN(C(C)=O)c1cccnc1N1CCN(C(=O)c2cc3ccccc3[nH]2)CC1`, for which, in assay [1], the inhibition was 8%. The same measure, in the same setting: next, `CCNc1cccnc1N1CCN(C(=O)c2nc3ccccc3s2)CC1`: 0%; `N#Cc1cccnc1N1CCN(C(=O)c2cc3ccccc3[nH]2)CC1`: 5%; `CCNc1cccnc1N1CCN(C(=O)c2cc3ccccc3oc2=O)CC1`: 16%. In turn, `CC(C)NCc1cccnc1N1CCN(C(=O)c2cc3ccccc3[nH]2)CC1` showed an inhibition in assay [1] of 0%. For `COc1c(C)cc(C(=O)N2CCN(c3ccccn3)CC2)cc1C`, in assay [2], the EC50 is over 10 µM. The CC50 in assay [3] is over 100 µM. In addition, the inhibition in assay [1] amounted to 5%. For the molecule `CCNc1cccnc1N1CCN(C(=O)c2cccs2)CC1`, the EC50 in assay [2] is about 10 µM. Further, the half-maximal cytotoxic concentration (CC50) in assay [3] is over 100 µM. The molecule further yielded an inhibition in assay [1] of 60%.

`CNc1cccnc1N1CCN(C(=O)c2cc3ccccc3[nH]2)CC1`: in assay [2], the EC50 was about 1 µM. In assay [3], this molecule displayed a CC50 of over 10 µM. In addition, the inhibition in assay [1] is 85%. Take `CCC(CC)Nc1cccnc1N1CCN(C(=O)c2cc3ccccc3[nH]2)CC1`: the EC50 in assay [2] stood at 0.1 µM. The molecule also returned a CC50 in assay [3] of over 10 µM. The same molecule displayed an inhibition in assay [1] of 82%. In assay [1], `CCNc1cccnc1N1CCN(C(=O)c2c[nH]c3ccccc23)CC1` had an inhibition of 22%. Consider `CCC(C)Nc1cccnc1N1CCN(C(=O)c2cc3ccccc3[nH]2)CC1` (centres undefined), for which the EC50 in assay [2] came to 0.01 µM. For the same molecule, the CC50 in assay [3] was over 10 µM. Also, the inhibition in assay [1] was determined as 95%.

`Nc1cccnc1N1CCN(C(=O)c2cc3ccccc3[nH]2)CC1`: the EC50 in assay [2] was over 10 µM. This molecule gave a CC50 in assay [3] of over 100 µM. The inhibition in assay [1] stood at 20%. Turning to `CCNc1cccnc1N1CCN(C(=O)c2ccc[nH]2)CC1`, in assay [2], the EC50 was over 1 µM. Also, the CC50 in assay [3] is over 100 µM. Further, in assay [1], the inhibition was determined as 87%. As for `CCNc1cccnc1N1CCN(C(=O)c2cc(C)c(OC)c(C)c2)CC1`, in assay [2], the EC50 was 1 µM. The molecule also registered a 50% cytotoxic concentration (CC50) in assay [3] of over 100 µM. Besides, the inhibition in assay [1] came to 69%. As for `CCCNc1cccnc1N1CCN(C(=O)c2cc3ccccc3[nH]2)CC1`, the EC50 in assay [2] was 0.1 µM. The molecule also displayed a CC50 in assay [3] of over 100 µM. This molecule also returned an inhibition in assay [1] of 64%.

With `COc1c(C)cc(C(=O)N2CCN(c3ncccc3NC(C)C)CC2)cc1C`, the EC50 in assay [2] came to 0.1 µM. In assay [3], the CC50 was over 10 µM. Besides, the inhibition in assay [1] turned out to be 78%. For `CC(=O)Nc1cccnc1N1CCN(C(=O)c2cc3ccccc3[nH]2)CC1` the same measures were over 10 µM, over 100 µM and 0%. For the molecule `COc1c(C)cc(CN2CCN(c3ccccn3)CC2)cc1C`, the EC50 in assay [2] was over 10 µM. Also, the CC50 in assay [3] was over 100 µM. This molecule had an inhibition in assay [1] of 0%. As for `O=C(c1cc2ccccc2[nH]1)N1CCN(c2ncccc2NCC(F)(F)F)CC1`, in assay [2], the EC50 came to 1 µM. For the same molecule, the CC50 in assay [3] is over 10 µM. In addition, the inhibition in assay [1] is 40%. For `CCNc1cccnc1N1CCN(C(=O)c2cccc3cc[nH]c23)CC1`, in that order: 1 µM, over 100 µM and 87%.

For the molecule `CC(C)Nc1ccc(F)cc1N1CCN(C(=O)c2cc3ccccc3[nH]2)CC1`, the EC50 in assay [2] came out at 0.1 µM. In assay [3], this molecule yielded a CC50 of over 100 µM. The molecule also registered an inhibition in assay [1] of 77%. For `CCNc1ccccc1N1CCN(C(=O)c2cc3ccccc3[nH]2)CC1`, in that order: 1 µM, over 100 µM and 78%.

As to `CC(C)Nc1cc(F)ccc1N1CCN(C(=O)c2cc3ccccc3[nH]2)CC1`, in assay [2], the EC50 worked out at 0.1 µM. The same molecule returned a CC50 in assay [3] of over 10 µM. For the same molecule, the inhibition in assay [1] is 83%. Regarding `COc1ccccc1N1CCN(C(=O)c2cc3ccccc3[nH]2)CC1`, in assay [1], the inhibition worked out at 33%.

In assay [1], `O=C(c1cc2ccccc2[nH]1)N1CCN(c2ncccc2[N+](=O)[O-])CC1` showed an inhibition of 5%. Regarding `CCNc1cccnc1N1CCN(Cc2cc3ccccc3[nH]2)CC1`, the EC50 in assay [2] was determined as 1 µM. Further, the inhibition in assay [1] is 64%. On to `CCOc1ccccc1N1CCN(Cc2cc(C)c(OC)c(C)c2)CC1`, for which, in assay [1], the inhibition turned out to be 0%. Molecule `CCc1ccccc1N1CCN(C(=O)c2cc3ccccc3[nH]2)CC1` yielded an inhibition in assay [1] of 0%.

In turn, `O=C(c1cc2ccccc2[nH]1)N1CCN(c2ncccc2NCc2ccccc2)CC1` had an inhibition in assay [1] of 14%. As to `CCNc1cccnc1N1CCN(C(=O)c2cc3ccccc3s2)CC1`, in assay [2], the EC50 was found to be 10 µM. For the same molecule, in assay [3], the CC50 is about 100 µM. Moreover, the inhibition in assay [1] is 50%. In the case of `CNC(=O)c1cccnc1N1CCN(C(=O)c2cc3ccccc3[nH]2)CC1`, the inhibition in assay [1] was determined as 0%. In the case of `CCNc1cccnc1N1CCN(C(=O)c2ccc3[nH]ccc3c2)CC1`, the EC50 in assay [2] is about 10 µM. Also, in assay [3], the cytotoxic concentration (CC50) is over 100 µM. In addition, the inhibition in assay [1] was 45%. For the molecule `CC(C)C(=O)c1cccnc1N1CCN(C(=O)c2cc3ccccc3[nH]2)CC1`, the inhibition in assay [1] worked out at 26%. `CC(C)Nc1cnnc(N2CCN(C(=O)c3ccc4[nH]ccc4c3)CC2)c1`: the inhibition in assay [1] is 39%. The same measure, in the same setting: next, `CC(C)(C)NC(=O)c1cccnc1N1CCN(C(=O)c2cc3ccccc3[nH]2)CC1`: 50%; `CCNc1cccnc1N1CCN(C(=O)c2ccc3ccccc3n2)CC1`: 0%. In assay [1], `CCNc1cccc(N2CCN(C(=O)c3ccc4[nH]ccc4c3)CC2)n1` registered an inhibition of 0%.

Consider `COc1c(C)cc(CN2CCN(c3ncccc3NC(C)C)CC2)cc1C`, for which the EC50 in assay [2] was determined as 1 µM. In assay [3], this molecule gave a CC50 of about 10 µM. Moreover, the inhibition in assay [1] was found to be 84%. For `CCNc1cccnc1N1CCN(C(=O)c2ccc3ccccc3c2)CC1` the same measures were 10 µM, over 10 µM and 74%. Molecule `CC(=O)c1cccnc1N1CCN(C(=O)c2cc3ccccc3[nH]2)CC1` showed an inhibition in assay [1] of 30%. Regarding `CCOc1ccccc1N1CCN(C(=O)c2cc3ccccc3[nH]2)CC1`, the EC50 in assay [2] is over 1 µM. The same molecule registered a CC50 in assay [3] of under 10 µM. The same molecule gave an inhibition in assay [1] of 76%. As to `COC(=O)c1cccnc1N1CCN(C(=O)c2cc3ccccc3[nH]2)CC1`, in assay [1], the inhibition was found to be 82%. In turn, `CC(C)Nc1ccccc1N1CCN(C(=O)c2cc3ccccc3[nH]2)CC1` gave an inhibition in assay [1] of 87%.

In the case of `CCNc1cccnc1N1CCN(C(=O)c2nc3ccccc3o2)CC1`, the inhibition in assay [1] was 0%.

For the molecule `CCNc1cccnc1N1CCN(C(=O)c2cc3ccccc3o2)CC1`, in assay [2], the EC50 is 10 µM. The molecule further gave a 50% cytotoxic concentration (CC50) in assay [3] of over 10 µM. The same molecule registered an inhibition in assay [1] of 37%. Molecule `CC(C)(C)C(=O)c1cccnc1N1CCN(C(=O)c2cc3ccccc3[nH]2)CC1` came in with an inhibition in assay [1] of 58%. The molecule `COc1ccc(N2CCN(C(=O)c3cc4ccccc4[nH]3)CC2)c(OC)c1` returned an inhibition in assay [1] of 7%. Molecule `CC(C)Nc1ccc(N2CCN(C(=O)c3ccc4[nH]ccc4c3)CC2)nc1` yielded an inhibition in assay [1] of 0%. With `CCNc1cccnc1N1CCN(C(=O)c2ccco2)CC1`, the EC50 in assay [2] was over 10 µM. The cytotoxic concentration (CC50) in assay [3] was over 100 µM. Further, the inhibition in assay [1] stood at 39%. As to `N#Cc1ccccc1N1CCN(C(=O)c2cc3ccccc3[nH]2)CC1`, the inhibition in assay [1] is 0%.

Turning to `CCOC(=O)c1cccnc1N1CCN(C(=O)c2cc3ccccc3[nH]2)CC1`, the inhibition in assay [1] was found to be 68%.

Values taken from ChEMBL document CHEMBL1127691, “Discovery, synthesis, and bioactivity of bis(heteroaryl)piperazines. 1. A novel class of non-nucleoside HIV-1 reverse transcriptase inhibitors” (J Med Chem, 1994).
